Legend:
HL-60 [1] = test: Photocytotoxicity against human HL60 cells irradiated with 2.5 J cm^-2 ultraviolet radiation after 72 hrs by MTT assay; assay type: functional; details: HL-60, light or radiation study
Method in brief: (§1)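 Culture media, each with penicillin G, streptomycin and 10% FBS: HL-60 in RPMI-1640, NCTC 2544 in DMEM, LoVo in Ham's F12. Seeding was 8 × 10³ HL-60 or 5 × 10³ NCTC 2544/LoVo cells per well, 18 h at 37 °C. Drug in DMSO diluted with HBSS pH 7.2 was added for 30 min at 37 °C, then UVA applied (dose measured at 365 nm). Medium was replaced, 72 h incubation, MTT read-out. GI50 is the concentration giving 50% growth inhibition.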

HL-60 [2] = test: Photocytotoxicity against human HL60 cells irradiated with 1.25 J cm^-2 ultraviolet radiation after 72 hrs by MTT assay; assay type: functional; details: HL-60, light or radiation study; method in brief: as §1
LoVo [3] = test: Photocytotoxicity against human LoVo cells irradiated with 1.25 J cm^-2 ultraviolet radiation after 72 hrs by MTT assay; assay type: functional; details: light or radiation study; method in brief: as §1
LoVo [4] = test: Photocytotoxicity against human LoVo cells irradiated with 2.5 J cm^-2 ultraviolet radiation after 72 hrs by MTT assay; assay type: functional; details: light or radiation study; method in brief: as §1
[5] = Photocytotoxicity against human NCTC 2544 cells irradiated with 2.5 J cm^-2 ultraviolet radiation after 72 hrs by MTT assay; assay type: cell-based; method in brief: as §1
[6] = Photocytotoxicity against human NCTC 2544 cells irradiated with 1.25 J cm^-2 ultraviolet radiation after 72 hrs by MTT assay; assay type: cell-based; method in brief: as §1

Row | SMILES | GI50 (HL-60 [1]) | GI50 (HL-60 [2]) | GI50 (LoVo [3]) | GI50 (LoVo [4]) | GI50 at 72 h [5] | GI50 at 72 h [6]
1 | Cc1cc(F)ccc1C1=Nc2c(F)cccc2SC(C(=O)O)C1 (stereo not given) | 0.8 µM | 6.6 µM | 3.8 µM | 1.94 µM | 2.6 µM | 7 µM
2 | Cc1cc(F)ccc1C1=Nc2c(Cl)cccc2SC(C(=O)O)C1 (stereo not given) | 6.9 µM | > 10 µM | 16.8 µM | 9.8 µM | 6.9 µM | > 20 µM
3 | COc1cccc2c1C(=O)c1c(O)c3c(c(O)c1C2=O)C[C@@](O)(C(=O)CO)C[C@@H]3O[C@H]1C[C@H](N)[C@H](O)[C@H](C)O1 [DOXORUBICIN] | 1.45 µM | 2.36 µM | 8.54 µM | 5.48 µM | 1.32 µM | 3.04 µM
4 | Cc1cc(F)ccc1C1=Nc2c(Br)cccc2SC(C(=O)O)C1 (stereo not given) | 0.9 µM | 2.5 µM | > 20 µM | 13.2 µM | > 20 µM | > 20 µM
5 | Cc1ccc2c(c1)SC(C(=O)O)CC(c1ccc(F)cc1C)=N2 (stereo not given) | 10 µM | > 10 µM |  |  |  | 
6 | Cc1cc(F)ccc1C1=Nc2ccc(Cl)cc2SC(C(=O)O)C1 (stereo not given) | 6.8 µM | > 10 µM |  |  |  | 
7 | COc1ccc2c(c1)SC(C(=O)O)CC(c1ccc(F)cc1C)=N2 (stereo not given) | 10 µM | > 10 µM |  |  |  | 

Source: ChEMBL document CHEMBL1140780, “The expedient synthesis of 1,5-benzothiazepines as a family of cytotoxic drugs” (Bioorg Med Chem Lett, 2008)
